Most compounds without a hit are left out; they make up all but 1.8% or so of the library.
core dimer inh – inhibitors of HCV core protein dimerization, primary screen, biochemical, TR-FRET, high-throughput. TR-FRET GST/Flag-core106 dimerization, 1536-well. inhibition, % at 5 µM. 300,000 compounds, 0.33% hits;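 active means inhibition above the mean of all tested compounds plus 3 SD, set per screening campaign, cut at about 45% in these data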
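Assay system – GST-tagged and Flag-tagged HCV core protein residues 1-106 · Quantity – core106 proteins, GST 13.5 nM and Flag 17 nM · Benchmarks – unlabelled core106 and no-GST-core106 wells · Read-out basis – percent inhibition of core106 dimerization signal · Detection – time-resolved FRET, ex 340 nm, em 617 and 671 nm · Schedule – 4 h at 22.5 °C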
PABP1 MLLE inh – inhibitors of PABP1 MLLE–PAM2 peptide binding, primary screen, biochemical, fluorescence polarization, FITC-PAM2, GST-MLLE; inhibition, % at 20 µM; 360,000 compounds, 0.36% hits; AID 588489, 2011; Polyadenylate-binding protein 1 (Homo sapiens), P11940; in the data active means inhibition above about 35%, passing the limit was not always enough
Target sequence (P11940 whole entry, looked up): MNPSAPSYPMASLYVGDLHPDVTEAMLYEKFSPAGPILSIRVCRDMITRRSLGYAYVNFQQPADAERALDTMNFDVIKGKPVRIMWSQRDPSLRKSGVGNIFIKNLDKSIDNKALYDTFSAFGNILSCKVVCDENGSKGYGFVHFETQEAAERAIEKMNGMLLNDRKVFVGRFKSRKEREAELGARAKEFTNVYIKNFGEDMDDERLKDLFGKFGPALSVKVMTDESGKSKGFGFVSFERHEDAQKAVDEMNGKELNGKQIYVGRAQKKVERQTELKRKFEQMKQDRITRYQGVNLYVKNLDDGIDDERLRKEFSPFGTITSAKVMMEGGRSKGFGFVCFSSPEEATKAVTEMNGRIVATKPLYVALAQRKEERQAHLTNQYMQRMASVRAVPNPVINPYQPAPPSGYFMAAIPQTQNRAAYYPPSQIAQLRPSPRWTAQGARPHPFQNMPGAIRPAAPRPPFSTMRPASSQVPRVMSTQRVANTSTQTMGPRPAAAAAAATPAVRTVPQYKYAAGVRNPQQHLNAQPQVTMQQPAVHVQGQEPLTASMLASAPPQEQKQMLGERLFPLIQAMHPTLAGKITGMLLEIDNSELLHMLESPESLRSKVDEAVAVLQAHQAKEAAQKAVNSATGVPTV
eIF4H FP inh – human eIF4H binding inhibitors, primary screen, translation initiation inhibitor project, biochemical, uHTS, fluorescence polarization | inhibition, % at 35 µM | Eukaryotic translation initiation factor 4H (Homo sapiens), Q15056 | 290,000 compounds, 0.94% hits | eIF4H fluorescence polarization binding assay;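 further: calls also rest on retests at 20 µM and on dose response follow-up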
eIF4E-4G inh – eIF4E–eIF4G protein interaction inhibitors, primary screen, biochemical, uHTS, TR-FRET, eIF4GI fragment. inhibition, % at 21.7 µM. 220,000 compounds, 0.37% hits. TR-FRET eIF4E-eIF4GI(517-606) binding, 2 h. AID 782, 2007;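 active means inhibition above about 30%, limit read from the data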
SUMO HTRF inh – inhibitors of in vitro SUMOylation cascade, primary screen, biochemical, HTRF, uHTS | 290,000 compounds, 0.36% hits | SUMO-conjugating enzyme UBC9 (Homo sapiens), P63279 | HTRF SUMOylation assay, SAE1/SAE2 + UBC9 | inhibition, % at 35 µM; in the data active means inhibition above about 50%, passing the limit was not always enough; inconclusive means no clear call, values can overlap the other calls
PABP polyA inh – PABP poly(A) RNA binding inhibitors, primary screen, biochemical, fluorescence polarization, uHTS | calls only at 35 µM | 290,000 compounds, 1% hits;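 further: calls also rest on retests at 20 µM and on dose response follow-up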
Each line names hits and unclear results; the compound was inactive in the other large screens. Unless noted, how the calls were made is not given here.

Fc1ccc(C2CCCN2Cc2nc(Cc3ccccc3F)no2)cc1 (stereo not drawn)	none
COc1cc2c(cc1OC)C(SC)=NC1(CCCC1)C2	none
O=c1nc2s/c(=C\c3ccco3)c(=O)n2nc1Cc1ccc(F)cc1	eIF4H FP inh 84, PABP polyA inh active (no result: SUMO HTRF inh)
CC(C)(Oc1ccc(Cl)cc1)C(=O)NCc1ccc(S(N)(=O)=O)cc1	eIF4H FP inh 66
CNC(=S)N/N=C(\C)c1cccc([N+](=O)[O-])c1	eIF4H FP inh active
COc1cc(NC(=S)Nc2ccc(N(C)C(C)=O)cc2)cc(OC)c1	PABP1 MLLE inh 36
COc1cc(C2Nc3cccc4cccc(c34)N2)ccc1OC(C)=O	eIF4H FP inh 105.4, SUMO HTRF inh 63.7, PABP polyA inh active
O=c1[nH]ncn1-c1cccc(C(F)(F)F)c1	eIF4H FP inh 59
Cc1ccnc(SCc2ccc(C(=O)O)cc2)n1	none (no result: eIF4E-4G inh)
COC(=O)c1ccc(Oc2coc3cc(OCc4ccc([N+](=O)[O-])cc4)ccc3c2=O)cc1	core dimer inh 67.6
Nc1c(-c2ccccc2)sc2ccc3ccccc3[n+]12	PABP1 MLLE inh 39 (no result: eIF4E-4G inh)
O=C(CCc1ccccc1)N1CCN(C(=O)CCc2ccccc2)CC1	none (no result: core dimer inh, eIF4H FP inh, eIF4E-4G inh, SUMO HTRF inh, PABP polyA inh)
O=C(NC(=S)NC1CCSC1=O)c1cccc([N+](=O)[O-])c1 (stereo not drawn)	PABP1 MLLE inh 42 (no result: eIF4E-4G inh)
NC(=O)NC(=O)CC1S/C(=N/N=C2\CSC(=O)N2)NC1=O (stereo not drawn)	PABP1 MLLE inh 43
COc1ccc(-n2nc(C(=O)NCC(=O)NCCN(C)C)c3ccccc3c2=O)cc1	none (no result: eIF4E-4G inh)
O=c1c(-c2c(O)cc(O)c3c(=O)cc(-c4ccc(O)cc4)oc23)c(-c2ccc(O)cc2)oc2cc(O)cc(O)c12	eIF4H FP inh 95, SUMO HTRF inh 52, PABP polyA inh active
CCC(c1nnnn1CC1CCCO1)N(CCCO)Cc1cc2cccc(C)c2[nH]c1=O (stereo not drawn)	none
CCNc1nc(-c2cc(C)n(Cc3ccco3)c2C)cs1	eIF4H FP inh inconclusive, SUMO HTRF inh 56
C[C@]12C[C@H](O)[C@H]3[C@@H](CCC4=CC(=O)CC[C@@]43C)[C@@H]1CC[C@@H]2C(=O)CO	eIF4H FP inh 5.2
CCOc1ccccc1OCCCC(=O)NNC(=O)c1ccc(F)cc1	none (no result: core dimer inh, eIF4H FP inh, eIF4E-4G inh, SUMO HTRF inh, PABP polyA inh)
O=C(CSc1ncccn1)NC(=O)NCc1ccco1	none
O=C(CSc1nnc(-c2ccc(OC(F)F)cc2)o1)NC(=O)NCc1ccco1	eIF4H FP inh 65.9
O=C(CN1CCCC1c1cccs1)N1CCN(S(=O)(=O)c2ccccc2)CC1 (stereo not drawn)	none (no result: core dimer inh, eIF4H FP inh, eIF4E-4G inh, SUMO HTRF inh, PABP polyA inh)
C/C(=N/NC(=O)C1CCCN1C(=O)c1ccc([N+](=O)[O-])cc1)c1ccc(Br)cc1 (stereo not drawn)	none (no result: core dimer inh, eIF4E-4G inh)
Cc1cc(C(=O)CSc2nc3ccccc3o2)c(C)n1C1CC1	eIF4H FP inh 88, PABP polyA inh active
CC1=C/C(=C/N(C)c2ccccc2)C(=O)S1	eIF4H FP inh 52, PABP polyA inh active
Cc1cc(C)n(CC(=O)N/N=C/c2ccc3c(c2)OCO3)n1	none
CC1(C)CC2=C(CO1)C(=S)NC(c1ccccc1)N2CC1CCCO1 (stereo not drawn)	PABP1 MLLE inh 42, eIF4E-4G inh 95
O=C(CC1C(=O)NCCN1Cc1ccccc1)NC1CCCCC1 (stereo not drawn)	none (no result: core dimer inh, eIF4H FP inh, eIF4E-4G inh, SUMO HTRF inh, PABP polyA inh)
Cc1ccc(C(=O)NCC(=O)OCC(=O)Nc2ccc3[nH]c(=O)[nH]c3c2)cc1	none (no result: eIF4H FP inh, eIF4E-4G inh, SUMO HTRF inh, PABP polyA inh)
O=C1CCC(C2CCc3cc(O)ccc3C2)C1 (stereo not drawn)	none (no result: core dimer inh, eIF4H FP inh, eIF4E-4G inh, SUMO HTRF inh, PABP polyA inh)
O=C1C2C3C=CC(C4CC34)C2C(=O)N1/N=C/c1ccc(-c2ccc(Cl)cc2[N+](=O)[O-])o1 (stereo not drawn)	eIF4H FP inh inconclusive, PABP polyA inh inconclusive
COc1ccc(CNC(=O)Cn2cnc3c(NCc4ccccc4)ncnc32)cc1	none (no result: core dimer inh, eIF4H FP inh, eIF4E-4G inh, SUMO HTRF inh, PABP polyA inh)
O=C(CNc1cccc2ccccc12)N/N=C/c1ccc(C(=O)O)cc1	SUMO HTRF inh 77
O=C(Oc1ccccc1)c1ccc(-n2cnnn2)cc1	none
Cc1ccc(S(=O)(=O)c2c(N)n(CCCN(C)C)c3nc4ccccc4nc23)cc1	none
CCN1CCN(C(=O)CCn2c(=O)c3cccn3c3cccnc32)CC1	none (no result: eIF4E-4G inh)
CCCC1Nc2ccc(C(=O)O)cc2C2C=CCC12 (stereo not drawn)	none
Cc1cccc(NCCNc2cccc(C)c2)c1	none
C=C(C)Cn1c(C)cc(C)c(S(=O)(=O)c2cccc(C)c2)c1=O	none
C/C(=N\NC(=S)NCCc1ccccc1)c1ccc(O)cc1O	PABP1 MLLE inh 40 (no result: eIF4E-4G inh)
C[c-]1[c-](C)[c-](C)[c-](C)[c-]1C.[Fe].c1cc2nccc(N3CCCC3)[c-]2c1 (stereo not drawn)	PABP1 MLLE inh 64, eIF4H FP inh 104, PABP polyA inh active
O=[N+]([O-])c1cccnc1-n1cnc2ccccc21	none
CCOC(=O)c1cc(-c2ccc(N3CCOCC3)cc2)nn1-c1ccccc1C(=O)O	eIF4E-4G inh 38
Cc1ccc(OCC(=O)N2CCN(S(=O)(=O)c3ccccc3)CC2)c([N+](=O)[O-])n1	eIF4H FP inh inconclusive, PABP polyA inh active
O=C1CS/C(=N\N=C\c2ccco2)N1c1ccccc1	eIF4H FP inh 85, PABP polyA inh active
Cc1n[nH]c(=O)c2c(NC(=O)CSc3c(Cl)cccc3Cl)oc(C)c12	PABP1 MLLE inh 43 (no result: eIF4H FP inh, eIF4E-4G inh, SUMO HTRF inh, PABP polyA inh)
Cn1c(=O)n(C)c2cc([N+](=O)[O-])c(N3CCN(C(=O)c4cccc(Cl)c4)CC3)cc21	eIF4H FP inh active, PABP polyA inh active
O=C(Oc1ccc(-n2cnnn2)cc1)c1ccccc1	eIF4H FP inh 71
CCCNC(=O)c1ccc(N2CCC3(CC2)CC(c2cccc(Br)c2)=NO3)c(NC(=O)c2cccc(C)c2)c1	none (no result: eIF4H FP inh, eIF4E-4G inh, SUMO HTRF inh, PABP polyA inh)
COc1ccc(-c2cc(-c3ccccc3)n3ncnc3n2)cc1	SUMO HTRF inh 53 (no result: eIF4E-4G inh)
COCCNC(=O)C1Nc2ccc(C(F)(F)F)cc2C2C=CCC12 (stereo not drawn)	none (no result: eIF4H FP inh, eIF4E-4G inh, SUMO HTRF inh, PABP polyA inh)
Cc1ccc(OCC(=O)N2CCC(Cc3ccccc3)CC2)c([N+](=O)[O-])n1	none (no result: core dimer inh, eIF4H FP inh, eIF4E-4G inh, SUMO HTRF inh, PABP polyA inh)
CCOc1ccc(NC(=O)COC(=O)Cn2cnc3ccccc32)cc1	none (no result: core dimer inh, eIF4H FP inh, eIF4E-4G inh, SUMO HTRF inh, PABP polyA inh)
CN(C)c1ccnc(Nc2ccccc2)c1C#N	none
CS(=O)(=O)c1ccc2nc(NC3(C(F)(F)F)N=C4SCCN4C3=O)sc2c1 (stereo not drawn)	PABP1 MLLE inh 42
CCOC(=O)c1ccc2c(c1)C1C=CCC1C(C(=O)O)N2 (stereo not drawn)	core dimer inh 87.6, eIF4H FP inh 91.8, eIF4E-4G inh 47.0, SUMO HTRF inh 59.6, PABP polyA inh active (no result: PABP1 MLLE inh)
COc1cc(NC(=O)c2ccccc2)c(OC)cc1NC(=O)Cc1cccs1	core dimer inh 67, eIF4H FP inh 58, eIF4E-4G inh 39
Cc1nn(-c2ccccc2)c2c1C(c1c(C)[nH]c(C#N)c1C)C(C#N)=C(N)O2 (stereo not drawn)	SUMO HTRF inh 75
CC[n+]1c(/C=C/c2ccc(OC)c(OC)c2)ccc2ccccc21	PABP polyA inh active (no result: eIF4E-4G inh)
O=C1c2ccccc2[C@@H]2C[C@@H](O)[C@H](Nc3cccc(C(F)(F)F)c3)CCN12	none (no result: core dimer inh, eIF4H FP inh, eIF4E-4G inh, SUMO HTRF inh, PABP polyA inh)
COc1ccc(-n2ncc3c2CC(C)(C)CC3NC(=O)C2=CC(=O)CC(C)(C)O2)cc1 (stereo not drawn)	none (no result: eIF4H FP inh, eIF4E-4G inh, SUMO HTRF inh, PABP polyA inh)
